Calls of active or inactive are those of the source. The calls are words filed in the database; no cut-off is given here.
Tests used:
[1] = biological target: T1, Heat shock protein HSP 90-alpha (Homo sapiens, UniProt P07900); assay: Binding affinity to HSP90-alpha (unknown origin) expressed in Escherichia coli BL21 by SPR assay
CNE-2 = assay: Cytotoxicity in human CNE-2 cells assessed as reduction in cell viability incubated for 48 hrs by MTT assay; format: cell-based; details: CNE-2, 48 h
Outline: (§1)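 Cells were seeded at 3 × 10³ cells per well and grown for 24 h at 37 °C in 5% CO₂. CNE2 was grown in RPMI 1640 and HeLa and HepG2 in DMEM, each with 10% FBS and 1% penicillin/streptomycin. Cells were exposed to 0−20 μM inhibitor for 48 h, with a DMSO solvent control. MTT (0.5 mg/mL) was then added for 3 h.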

[2] = biological target: T2, Heat shock protein HSP 90-beta (Homo sapiens, UniProt P08238); assay: Inhibition of HSP90-beta (unknown origin) expressed in Escherichia coli BL21 assessed as reduction in ATPase activity in presence of PEP, NADH and ATP by pyruvate kinase/lactic dehydrogenase based coupled enzyme assay
[3] = biological target: T1, Heat shock protein HSP 90-alpha; assay: Inhibition of HSP90-alpha (unknown origin) expressed in Escherichia coli BL21 assessed as reduction in ATPase activity in presence of PEP, NADH and ATP by pyruvate kinase/lactic dehydrogenase based coupled enzyme assay
HeLa = assay: Cytotoxicity in human HeLa cells assessed as reduction in cell viability incubated for 48 hrs by MTT assay; format: cell-based; outline: as §1
HepG2 = assay: Cytotoxicity in human HepG2 cells assessed as reduction in cell viability incubated for 48 hrs by MTT assay; format: cell-based; details: HepG2, 48 h; outline: as §1
[4] = biological target: T2, Heat shock protein HSP 90-beta; assay: Binding affinity to HSP90-beta (unknown origin) expressed in Escherichia coli BL21 by SPR assay

T2 sequence (P08238 whole entry): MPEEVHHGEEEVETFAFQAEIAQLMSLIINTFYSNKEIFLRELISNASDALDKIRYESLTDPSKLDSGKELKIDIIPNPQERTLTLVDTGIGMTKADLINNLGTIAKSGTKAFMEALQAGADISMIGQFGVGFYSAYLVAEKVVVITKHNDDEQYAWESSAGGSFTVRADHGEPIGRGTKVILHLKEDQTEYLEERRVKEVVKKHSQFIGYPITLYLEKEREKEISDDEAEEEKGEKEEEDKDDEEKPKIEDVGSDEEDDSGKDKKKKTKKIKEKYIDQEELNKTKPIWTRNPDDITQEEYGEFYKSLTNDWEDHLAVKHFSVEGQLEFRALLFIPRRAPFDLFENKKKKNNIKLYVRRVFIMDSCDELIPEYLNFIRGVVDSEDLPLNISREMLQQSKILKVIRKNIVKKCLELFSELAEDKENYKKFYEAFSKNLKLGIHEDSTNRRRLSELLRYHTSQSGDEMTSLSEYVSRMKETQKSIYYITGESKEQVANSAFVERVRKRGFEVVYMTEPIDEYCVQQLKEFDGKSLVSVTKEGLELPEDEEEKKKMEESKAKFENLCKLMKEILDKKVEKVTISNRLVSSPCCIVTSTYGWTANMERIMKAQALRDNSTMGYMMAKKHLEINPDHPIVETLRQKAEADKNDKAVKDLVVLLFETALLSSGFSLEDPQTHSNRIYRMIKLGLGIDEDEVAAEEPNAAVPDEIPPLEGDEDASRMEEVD

SMILES	Activity [1]	IC50 (CNE-2) [µM]	IC50 [2] [µM]	IC50 [3] [µM]	other results
CC(C)(C)c1csc(N)n1	Active				
CC(C)(C)c1ccc(Cn2cc(-c3ccc(O)cc3)nn2)c(O)c1		> 20	> 40	> 40	
COc1ccc(-c2cn(Cc3ccc(C(C)(C)C)cc3)nn2)c(N)c1		> 20	> 40	> 40	
C=CCNC1=C2C[C@@H](C)C[C@H](OC)[C@H](O)[C@@H](C)/C=C(\C)[C@H](OC(N)=O)[C@@H](OC)/C=C\C=C(/C)C(=O)NC(=CC1=O)C2=O [TANESPIMYCIN]		3.03			IC50 (HeLa): 19.4 µM; IC50 (HepG2): 8 µM
O=C(O)c1csc(-c2ccc(Cl)cc2)n1	Active				
CC(C)(C)c1ccc(Cn2cc(-c3ccc(O)cc3)nn2)cc1		5.6	1.8	1.3	
COc1ccc(-c2cn(Cc3cc(C(F)(F)F)cc(C(F)(F)F)c3)nn2)cc1		14.1	9.8	6.2	Kd [4]: 7 µM; IC50 (HeLa): 22.4 µM; Kd [1]: 3.1 µM; IC50 (HepG2): 18.1 µM
CCSc1ccc(N)s1	Active				
COc1cc(-c2cn(Cc3ccc(C(C)(C)C)cc3)nn2)cc(OC)c1OC		1.8	2.7	2.7	
CC(C)(C)c1ccc(Cn2cc(-c3ccc(O)cc3N)nn2)cc1		1.6	14.6	13.7	
CC(=O)c1ccc(-n2ccnc2)cc1	Active				
COc1ccc(-c2cn(Cc3ccc(C(C)(C)C)cc3)nn2)cc1		4	5.6	5.6	Kd [4]: 4.8 µM; IC50 (HeLa): > 50 µM; Kd [1]: 4.8 µM; IC50 (HepG2): > 50 µM
COc1ccc(-c2cn(Cc3ccc(C(C)(C)C)cc3)nn2)c([N+](=O)[O-])c1		1.6	5	5	
CC(C)(C)c1ccc(Cn2cc(-c3ccc(O)cc3[N+](=O)[O-])nn2)cc1		1.6	1.7	1.7	
Nc1cccs1	Active				
Cc1noc(N)c1C	Active				
Nc1cc(-c2ccccc2)n[nH]1	Active				
